This note sets out measurements from ChEMBL document CHEMBL4043205, “Picomolar inhibition of β-galactosidase (bovine liver) attributed to loop closure” (Bioorg Med Chem, 2017).

Molecules are shown by their SMILES. Activity calls are given as the source filed them. The rule behind the calls is not given here.

Test [1] addresses T1, Beta-galactosidase (Bos taurus, UniProt Q58D55).
T1 sequence (Q58D55 whole entry): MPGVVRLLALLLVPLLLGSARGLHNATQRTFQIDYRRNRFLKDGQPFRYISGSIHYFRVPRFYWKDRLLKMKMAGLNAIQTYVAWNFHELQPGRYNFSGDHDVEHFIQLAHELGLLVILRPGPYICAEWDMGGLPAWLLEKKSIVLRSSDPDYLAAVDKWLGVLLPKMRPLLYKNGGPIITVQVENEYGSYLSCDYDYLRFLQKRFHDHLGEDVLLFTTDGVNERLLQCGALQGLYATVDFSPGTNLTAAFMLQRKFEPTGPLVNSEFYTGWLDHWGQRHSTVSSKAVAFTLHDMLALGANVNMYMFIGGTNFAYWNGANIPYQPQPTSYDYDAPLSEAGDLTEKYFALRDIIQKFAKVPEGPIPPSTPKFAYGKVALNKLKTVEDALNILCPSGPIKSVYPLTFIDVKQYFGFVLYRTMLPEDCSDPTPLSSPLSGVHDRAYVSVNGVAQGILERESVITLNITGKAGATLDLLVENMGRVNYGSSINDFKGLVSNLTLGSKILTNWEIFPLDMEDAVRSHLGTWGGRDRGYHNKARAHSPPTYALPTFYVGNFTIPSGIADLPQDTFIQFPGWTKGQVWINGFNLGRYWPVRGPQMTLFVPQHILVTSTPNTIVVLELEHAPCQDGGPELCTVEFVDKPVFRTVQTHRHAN
The experiment in a line: Inhibition of bovine liver beta-galactosidase using 4-nitrophenyl-beta-D-galactopyranoside substrate measured over 240 mins at 10 mins intervals by UV/Vis spectroscopy. Put shortly:
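Bovine liver enzyme in 5 mM HEPES pH 7.50; 4-nitrophenyl-β-D-galactopyranoside mixed with 11 inhibitor dilutions (stocks 0.005–200 μM), equilibrated 30 °C 30 min, then enzyme added. Absorbance at 405 nm followed 240 min; final reads converted to percent inhibition against buffer control, plotted versus log inhibitor concentration; duplicates.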

In test [2] the target is T2, Beta-galactosidase (Bos taurus) (UniProt Q58D55).
T2 sequence (whole entry): T1 sequence (Q58D55 whole entry)
The experiment in a line: Competitive inhibition of bovine liver beta-galactosidase using 4-nitrophenyl-beta-D-galactopyranoside substrate measured over 240 mins at 10 mins intervals by UV/Vis spectroscopy based Eddie-Hofstee plot.

Test [3] relates to Aspergillus oryzae. The test can be described thus: Inhibition of Aspergillus oryzae beta-galactosidase using 2-chloro-4-nitrophenyl b-dgalactopyranoside substrate by Eddie-Hofstee plot.
The test system of test [4] is Aspergillus oryzae. The test can be described thus: Inhibition of Aspergillus oryzae beta-galactosidase using 2-chloro-4-nitrophenyl b-dgalactopyranoside substrate by Lineweaver-Burk plot.
The nature of test [5]: Inhibition of Aspergillus oryzae beta-galactosidase using 2-chloro-4-nitrophenyl b-dgalactopyranoside substrate.
The target of test [6] is T2, Beta-galactosidase (Bos taurus). The experiment in a line: Competitive inhibition of bovine liver beta-galactosidase using 4-nitrophenyl-beta-D-galactopyranoside substrate measured over 240 mins at 10 mins intervals by UV/Vis spectroscopy based Lineweaver-Burk plot.
Test [7] can be described thus: Inhibition of Aspergillus oryzae beta-galactosidase using 2-chloro-4-nitrophenyl b-dgalactopyranoside substrate relative to control.
The target in test [8] is T1, Beta-galactosidase. The test can be described thus: Inhibition of bovine liver beta-galactosidase pre-incubated for 30 mins with 4-nitrophenyl-beta-D-galactopyranoside substrate before enzyme addition measured over 45 mins at 27 secs intervals by UV/Vis based spectroscopy. Summed up: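 Bovine liver enzyme (stock aliquot thawed, diluted in 5 mM HEPES, kept on ice). Varied 4-nitrophenyl-β-D-galactopyranoside with fixed inhibitor, pH 7.50 HEPES, equilibrated 30 °C 30 min before enzyme; 405 nm read for 45 min. Initial rates via ε 13,300 M−1 cm−1, fitted Michaelis-Menten at ≥2 inhibitor levels; competitive Ki from K′m = Km(1+[I]/Ki); duplicates, Lineweaver-Burk check.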

`OC[C@H]1N/C(=N\CC2CC2)[C@H](O)[C@@H](O)[C@H]1O`: the values for the IC50 in test [1] and in test [7] were more than 1400 nM and 36 nM, respectively. The “competitive inhibition (qualitative call)” value (“competitive inhibition” below) in test [2] is “Active”. For the same molecule, the “inhibition activity (qualitative)” value in test [3] was “Active”. Further, the inhibition activity entry in test [4] was “Active”. Moreover, the Ki (as a rule, the dissociation constant of the complex between target and ligand, obtained from inhibition or displacement) turned out to be 9.5 nM in test [5] and 0.39 nM in test [8]. Further, the “Inhibition mode (qualitative, Lineweaver-Burk)” value (“Inhibition mode” below) in test [6] is “Active”.

With `OC[C@H]1N/C(=N\C2CCCCC2)[C@H](O)[C@@H](O)[C@H]1O`, the figures for the IC50 in test [1] and in test [7] were more than 1000 nM and 4870 nM, respectively. Further, the “competitive inhibition” value in test [2] was “Active”. In test [3], the “inhibition activity (qualitative)” value is “Active”. Further, in test [4], the inhibition activity entry was “Active”. Besides, the Ki was determined as 602 nM in test [5] and 2.34 nM in test [8]. Also, the “Inhibition mode” value in test [6] was “Active”.

For `CC(C)(C)c1ccc(C/N=C2\N[C@H](CO)[C@H](O)[C@H](O)[C@H]2O)cc1`, the results for the IC50 in test [1] and in test [7] were 412 nM and 122 nM, respectively. In addition, the “competitive inhibition” value in test [2] is “Active”. The “inhibition activity (qualitative)” value in test [3] is “Active”. Moreover, the inhibition activity result in test [4] is “Active”. Moreover, the Ki turned out to be 20.6 nM in test [5] and 0.11 nM in test [8]. In addition, the “Inhibition mode” value in test [6] was “Active”.

Regarding `OC[C@H]1N/C(=N\Cc2ccc(F)cc2)[C@H](O)[C@@H](O)[C@H]1O`, the figures for the IC50 in test [1] and in test [7] were 9.1 nM and 331 nM, respectively. Besides, in test [2], the “competitive inhibition” value was “Active”. The “inhibition activity (qualitative)” value in test [3] was “Active”. In addition, the inhibition activity result in test [4] is “Active”. Besides, the Ki was 10.1 nM in test [5] and 0.19 nM in test [8]. Besides, in test [6], the “Inhibition mode” value was “Active”.

With `CCC/N=C1\N[C@H](CO)[C@H](O)[C@H](O)[C@H]1O`, the results for the IC50 in test [1] and in test [7] were 1030 nM and 226 nM, respectively. For the same molecule, the “competitive inhibition” value in test [2] was “Active”. Also, the “inhibition activity (qualitative)” value in test [3] was “Active”. Besides, the inhibition activity entry in test [4] is “Active”. Also, the Ki in test [5] worked out at 149 nM; in test [8], 0.32 nM. For the same molecule, in test [6], the “Inhibition mode” value is “Active”.

Turning to `OC[C@H]1N/C(=N\CC2CCCCC2)[C@H](O)[C@@H](O)[C@H]1O`, the IC50 (commonly the midpoint of a concentration-inhibition curve) in test [1] stood at 11.6 nM; in test [7] it was 22 nM. Further, in test [2], the “competitive inhibition” value is “Active”. Further, the “inhibition activity (qualitative)” value in test [3] was “Active”. Also, the inhibition activity entry in test [4] was “Active”. Further, the Ki in test [5] came to 11.3 nM; in test [8], 0.08 nM. In test [6], the “Inhibition mode” value is “Active”.

Consider `O=C1N[C@H](CO)[C@H](O)[C@H](O)[C@H]1O`, for which the IC50 in test [1] was 8700 nM; in test [7] it was more than 50000 nM. Besides, the “competitive inhibition” value in test [2] was “Active”. In addition, the “inhibition activity (qualitative)” value in test [3] is “Active”. Besides, the inhibition activity result in test [4] was “Active”. The Ki in test [5] was found to be 615 nM; in test [8] it was 2700 nM. Further, in test [6], the “Inhibition mode” value was “Active”.

As for `Cc1ccc(C/N=C2\N[C@H](CO)[C@H](O)[C@H](O)[C@H]2O)cc1`, the IC50 came out at 57.6 nM in test [1] and 36 nM in test [7]. For the same molecule, the “competitive inhibition” value in test [2] was “Active”. Also, the “inhibition activity (qualitative)” value in test [3] was “Active”. For the same molecule, the inhibition activity result in test [4] is “Active”. Also, the Ki in test [5] is 8 nM; in test [8], 0.07 nM. The “Inhibition mode” value in test [6] was “Active”.

On to `CCCCC(CC)CNC1=N[C@H](CO)[C@H](O)[C@H](O)[C@H]1O` (stereo partly drawn), for which the IC50 in test [1] came to 21.6 nM; in test [7], 36 nM. The “competitive inhibition” value in test [2] was “Active”. Besides, the “inhibition activity (qualitative)” value in test [3] is “Active”. For the same molecule, the inhibition activity result in test [4] is “Active”. In addition, the Ki is 7.8 nM in test [5] and 0.18 nM in test [8]. Also, the “Inhibition mode” value in test [6] is “Active”.

For the molecule `CO[C@@H]1[C@H](O)[C@@H](O)C(NCc2ccc(C)cc2)=N[C@@H]1CO`, the results for the IC50 in test [1] and in test [7] were 9200 nM and 40700 nM, respectively. Besides, the “competitive inhibition” value in test [2] was “Active”. The “inhibition activity (qualitative)” value in test [3] was “Active”. Besides, the inhibition activity result in test [4] was “Active”. The Ki is 1400 nM in test [5] and 840 nM in test [8]. Further, the “Inhibition mode” value in test [6] is “Active”.

For `OC[C@H]1N/C(=N\CC2CCCCCC2)[C@H](O)[C@@H](O)[C@H]1O`, the IC50 in test [1] came out at 45.4 nM; in test [7], 36 nM. Moreover, the “competitive inhibition” value in test [2] was “Active”. Moreover, the “inhibition activity (qualitative)” value in test [3] is “Active”. Also, the inhibition activity entry in test [4] is “Active”. In addition, the figures for the Ki in test [5] and in test [8] were 6.3 nM and 0.16 nM, respectively. In test [6], the “Inhibition mode” value is “Active”.

`OC[C@H]1N/C(=N\Cc2ccc(C(F)(F)F)cc2)[C@H](O)[C@@H](O)[C@H]1O`: the values for the IC50 in test [1] and in test [7] were 15.2 nM and 122 nM, respectively. The “competitive inhibition” value in test [2] is “Active”. Further, the “inhibition activity (qualitative)” value in test [3] was “Active”. For the same molecule, the inhibition activity result in test [4] is “Active”. In addition, the results for the Ki in test [5] and in test [8] were 15.7 nM and 0.16 nM, respectively. Besides, the “Inhibition mode” value in test [6] is “Active”.

`CCCCCCCCCCCNC1=N[C@H](CO)[C@H](O)[C@H](O)[C@H]1O`: the IC50 in test [1] was determined as 42.7 nM; in test [7], 33.5 nM. Also, in test [2], the “competitive inhibition” value was “Active”. Besides, in test [3], the “inhibition activity (qualitative)” value is “Active”. The inhibition activity entry in test [4] is “Active”. Further, the Ki was 48.4 nM in test [5] and 0.24 nM in test [8]. In test [6], the “Inhibition mode” value is “Active”.

On to `Cc1ccccc1C/N=C1\N[C@H](CO)[C@H](O)[C@H](O)[C@H]1O`, for which the values for the IC50 in test [1] and in test [7] were 118 nM and 623 nM, respectively. In test [2], the “competitive inhibition” value was “Active”. Further, the “inhibition activity (qualitative)” value in test [3] was “Active”. Besides, the inhibition activity result in test [4] is “Active”. The Ki in test [5] was 23.6 nM; in test [8] it was 0.2 nM. The “Inhibition mode” value in test [6] is “Active”.

For the molecule `OC[C@H]1N/C(=N\C2CC2)[C@H](O)[C@@H](O)[C@H]1O`, the IC50 in test [1] is more than 1000 nM; in test [7] it was 369 nM. Also, the “competitive inhibition” value in test [2] is “Active”. In test [3], the “inhibition activity (qualitative)” value is “Active”. Also, in test [4], the inhibition activity entry was “Active”. The Ki in test [5] stood at 31.9 nM; in test [8], 0.32 nM. Moreover, the “Inhibition mode” value in test [6] was “Active”.

As to `Cc1cccc(C/N=C2\N[C@H](CO)[C@H](O)[C@H](O)[C@H]2O)c1`, the IC50 in test [1] came to 16.2 nM; in test [7] it was 131 nM. Also, in test [2], the “competitive inhibition” value was “Active”. In test [3], the “inhibition activity (qualitative)” value was “Active”. For the same molecule, the inhibition activity result in test [4] was “Active”. The Ki in test [5] is 29.4 nM; in test [8], 0.11 nM. Also, in test [6], the “Inhibition mode” value was “Active”.
